Measurements pooled from the literature.
Compare with care: the assays were run in different laboratories.
Mode: inhibitor
DRD3: D(3) dopamine receptor (DRD3, Homo sapiens, UniProt P35462)
USP51: Ubiquitin carboxyl-terminal hydrolase 51 (USP51, Homo sapiens, UniProt Q70EK9)
SLC6A3: Sodium-dependent dopamine transporter (SLC6A3, Homo sapiens, UniProt Q01959)
CA12: Carbonic anhydrase 12 (CA12, Homo sapiens, UniProt O43570)

Cc1cccc(N2CCN(CC(O)COc3ccc4ccccc4c3)CC2)c1C (centres unmarked)  inhibition (DRD3; enzyme activity; 10 µM): 52.9%
CN1C(=O)/C(=C2/C(=O)Nc3ccccc32)c2ccccc21  inhibition (USP51; enzyme activity; 5 µM): 48%
c1ccc(CCC2CCN(CCCCn3nnnc3C(c3ccccc3)c3ccccc3)CC2)cc1  inhibition (SLC6A3; transporter uptake; HEK293; 1 µM): 80.3%
OC(CNCc1cccc(Oc2nnnn2-c2ccccc2)c1)c1ccccc1 (centres unmarked)  inhibition (DRD3; enzyme activity; 10 µM): 29.3%
Fc1ccc(C(c2ccc(F)cc2)c2nnnn2CCCN2CCC(CCCc3ccccc3)CC2)cc1  inhibition (SLC6A3; transporter uptake; HEK293; 1 µM): 33.1%
C[Se]CC[C@H](N)C(=O)O  inhibition (USP51; enzyme activity; 5 µM): 34%
COc1cc(C(C)=O)ccc1OCC(O)CN1CCN(c2cc(Cl)ccc2C)CC1 (centres unmarked)  inhibition (DRD3; enzyme activity; 10 µM): 35.9%
N#CC1CSc2[nH]c(=O)sc2C1c1cn(-c2ccccc2)nc1-c1ccc(Br)cc1 (centres unmarked)  inhibition (CA12; enzyme activity, absorbance; 0.1 µM): 40.6%
Clc1ccc(CC2CCN(CCCCn3nnnc3C(c3ccccc3)c3ccccc3)CC2)cc1Cl  inhibition (SLC6A3; transporter uptake; HEK293; 1 µM): 67.7%
CC(C)Oc1ccc2c(=O)c(-c3ccccc3)coc2c1  inhibition (USP51; enzyme activity; 5 µM): 43%
Cc1ccc(-c2nn(-c3ccccc3)cc2C2c3sc(=O)[nH]c3SC3C(=O)N(c4ccccc4)C(=O)C32)cc1 (centres unmarked)  inhibition (CA12; enzyme activity, absorbance; 1 µM): 56.2%
COc1ccc(S(N)(=O)=O)cc1C(=O)NCCCN1CCN(c2ccccc2OC)CC1  inhibition (DRD3; enzyme activity; 10 µM): 21.6%
Clc1ccc(C(c2ccc(Cl)cc2)c2nnnn2CCCCN2CCN(CCCc3ccccc3)CC2)cc1  inhibition (SLC6A3; transporter uptake; HEK293; 1 µM): 72.7%
COc1cc2c(cc1OC)-c1cc3ccc(OC)c(OC)c3c[n+]1CC2  inhibition (USP51; enzyme activity; 5 µM): 51%
CCOC(=O)C1CSc2[nH]c(=O)sc2C1c1cn(-c2ccccc2)nc1-c1ccc(Cl)cc1 (centres unmarked)  inhibition (CA12; enzyme activity, absorbance; 10 µM): 85.5%
O=C(/C=C/C=C/c1ccc2c(c1)OCO2)N1CCCCC1  inhibition (USP51; enzyme activity; 5 µM): 31%
CCOC(=O)C1CSc2[nH]c(=O)sc2C1c1cn(-c2ccccc2)nc1-c1ccc(C)cc1 (centres unmarked)  inhibition (CA12; enzyme activity, absorbance; 0.1 µM): 28%
O=c1c(-c2ccc(O)cc2)coc2cc(O)ccc12  inhibition (USP51; enzyme activity; 5 µM): 10%
Clc1ccc(C(c2ccc(Cl)cc2)c2nnnn2CCCCN2CCC(Cc3ccc(Cl)c(Cl)c3)CC2)cc1  inhibition (SLC6A3; transporter uptake; HEK293; 1 µM): 62.6%
O=c1oc2cc(OCC(O)CN3CCN(c4ccc(F)cc4)CC3)ccc2c2c1CCC2 (centres unmarked)  inhibition (DRD3; enzyme activity; 10 µM): 0%
N[C@@H](CSSC[C@H](N)C(=O)O)C(=O)O  inhibition (USP51; enzyme activity; 5 µM): 24%
COc1cc(CNCCc2c[nH]c3ccccc23)cc(Cl)c1OCC(N)=O  inhibition (DRD3; enzyme activity; 10 µM): 39.6%
CCOC(=O)C1CSc2[nH]c(=O)sc2C1c1cn(-c2ccccc2)nc1-c1ccccc1 (centres unmarked)  inhibition (CA12; enzyme activity, absorbance; 0.1 µM): 27.5%
Fc1ccc(C(c2ccc(F)cc2)c2nnnn2CCCCN2CCC(Cc3ccccc3)CC2)cc1  inhibition (SLC6A3; transporter uptake; HEK293; 1 µM): 92.3%
COc1ccc(S(N)(=O)=O)cc1C(=O)NCCCN1CCN(c2ccccc2C)CC1  inhibition (DRD3; enzyme activity; 10 µM): 22.8%
CCOC(=O)C1CSc2[nH]c(=O)sc2C1c1cn(-c2ccccc2)nc1-c1ccc(Br)cc1 (centres unmarked)  inhibition (CA12; enzyme activity, absorbance; 1 µM): 55.8%
CC[C@H]1CN2CCc3cc(OC)c(OC)cc3[C@@H]2C[C@@H]1C[C@H]1NCCc2cc(OC)c(OC)cc21  inhibition (USP51; enzyme activity; 5 µM): 20%
Cc1ccccc1N1CCN(CC(O)COc2ccc(C(=O)c3ccccc3)cc2)CC1 (centres unmarked)  inhibition (DRD3; enzyme activity; 10 µM): 53.1%
O=C1NC(=S)C(=Cc2cn(-c3ccccc3)nc2-c2ccc(Br)cc2)S1  inhibition (CA12; enzyme activity, absorbance; 100 µM): 75%
